Measurements pooled from the literature.
Target: Dual specificity testis-specific protein kinase 1 (TESK1, Homo sapiens, UniProt Q15569)

SMILES | assay | setting | remaining binding [%]
O=C(c1ccc(Nc2ncc(Cl)c(-c3cc4ccccc4s3)n2)cc1)N1CCC(N2CCCC2)CC1 | binding, competition with immobilised ligand | 1 µM | 81
N[C@H]1CCN(c2nccc(-c3cnn4ncccc34)n2)C1 | binding | 1 µM | 86
CO[C@H]1CC[C@H](CNc2ccc(S(=O)(=O)NC(=O)c3ccc(N4CCN(CC5=C(c6ccc(Cl)cc6)CC(C)(C)CC5)CC4)cc3Oc3cnc4[nH]ccc4c3)cc2[N+](=O)[O-])CC1 | cell-free assay, competition with immobilised ligand | 1 µM | 100
Nc1ncc2c(n1)-c1c([nH]c3ccc(C#CC4CC4)cc13)CCCC2 | binding, competition with immobilised ligand | 1 µM | 100
Cc1cnc(Nc2ccc(C(=O)N3CCC(N4CCCC4)CC3)cc2)nc1-c1cc2ccccc2s1 | binding, competition with immobilised ligand | 1 µM | 72
C[C@@H]1CCN(c2nccc(-c3cnn4ncccc34)n2)C1 | binding | 1 µM | 91
COc1cnc(Nc2cccc(S(N)(=O)=O)c2)nc1N1CCN(c2ccccc2)CC1 | binding, competition with immobilised ligand | 1 µM | 100
O=C(Nc1c[nH]nc1C(=O)NC1CCNCC1)c1cc(F)cc(F)c1 | binding, competition with immobilised ligand | 1 µM | 100
Nc1cnc(N2CCc3cc(S(=O)(=O)Nc4c(F)cc(Cl)cc4F)cc(N4CCCC4=O)c32)nc1 | cell-free assay, competition with immobilised ligand | 1 µM | 100
CN(CCCC(F)(F)F)c1nccc(-c2cnn3ncccc23)n1 | binding | 1 µM | 67
c1cncc(-c2cccc(Nc3nccc(NC4CCCCC4)n3)c2)c1 | binding, competition with immobilised ligand | 10 µM | 77
COc1ncc2cc3ccccc3nc2c1C#N | cell-free assay, competition with immobilised ligand | 5 µM | 94
Cc1cc(NC(=O)c2cccc(S(F)(F)(F)(F)F)c2)cc(-n2ccn3nc(-c4cccnc4)cc23)c1 | cell-free assay, competition with immobilised ligand | 1 µM | 91.7
CN(C)c1nccc(-c2cnc3ncccn23)n1 | binding | 1 µM | 90
NS(=O)(=O)c1cc(NC(=O)Cc2ccccc2)ccc1Oc1cccc(Cl)c1 | cell-free assay, competition with immobilised ligand | 1 µM | 100
O=C(c1ccc(Nc2ncc(Cl)c(-c3ccc(Cl)s3)n2)cc1)N1CCC(N2CCCC2)CC1 | binding, competition with immobilised ligand | 1 µM | 99
CCCOc1ccc([C@H]2[C@H](C(=O)O)[C@@H](c3ccc4c(c3)OCO4)CN2CC(=O)Nc2c(CC)cccc2CC)cc1 | cell-free assay, competition with immobilised ligand | 1 µM | 89
c1cnn2ncc(-c3ccnc(N4CCC45COC5)n3)c2c1 | binding | 1 µM | 99
CN(C)CC#Cc1ccc(OCCCc2sc(N3CCc4cccc(C(=O)Nc5nc6ccccc6s5)c4C3)nc2C(=O)O)c(F)c1 | cell-free assay, competition with immobilised ligand | 1 µM | 100
CC1CCCN1c1nccc(-c2cnn3ncccc23)n1 (centres unmarked) | binding | 1 µM | 99
